# Tests used:
# Assay type in all cases: functional; call rule not given here
# [1] = species: Rattus norvegicus; experiment: In vitro inhibitory concentration against lipid synthesis in primary rat hepatocyte culture
# Method in brief: (§1)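 Primary hepatocytes isolated from male Sprague-Dawley rats (Seglen method) and plated on collagen in DMEM with 20% FBS, 100 nM insulin, 25 mM glucose. Medium made serum-free after 4 h, cultured overnight to monolayers. Then 4 h incubation with 0.25 μCi [14C]-acetate/well (1 Ci/mol) and 0–300 μM compound. Lipids extracted into scintillant and counted. IC50 derived from lipid synthesis rates by nonlinear sigmoidal fit.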
# [2] = tested on: Rattus norvegicus; experiment: Percent change from pre-treatment in Triglycerides level at 97 mg/kg after 1 week.
# Method in brief: (§2)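 Female obese Zucker fatty rats Crl:(Zuc)-faBR, 10–12 weeks old (400–500 g), n=3–4, fed chow. Dosed by oral gavage once daily in 20% EtOH/80% PEG-200 for up to 14 days. Serum taken after a 6 h fast before dosing, at day 7 (orbital plexus) and at day 14 (cardiac puncture). TG by enzymatic kit on analyzer. HDL-C and non-HDL-C from Superose 6 gel-filtration profile area × total cholesterol. Results given as % change from pretreatment.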
# [3] = tested on: Rattus norvegicus; experiment: Percent change from pre-treatment in Non HDL-Cholesterol level at 97 mg/kg after 1 week.; method in brief: as §2
# [4] = tested on: Rattus norvegicus; experiment: Percent change from pre-treatment in HDL-Cholesterol level at 97 mg/kg after 2 weeks.; method in brief: as §2
# [5] = tested on: Rattus norvegicus; experiment: Percent change from pre-treatment in Non HDL-Cholesterol level at 97 mg/kg after 2 weeks.; method in brief: as §2
# [6] = tested on: Rattus norvegicus; experiment: Percent change from pre-treatment in Triglycerides level at 97 mg/kg after 2 weeks.; method in brief: as §2
# [7] = tested on: Rattus norvegicus; experiment: Percent change from pre-treatment HDL-Cholesterol level at 100 mg/Kg after 1 week; method in brief: as §2
# [8] = tested on: Rattus norvegicus; experiment: Percent change from pre-treatment triglycerides level at 100 mg/Kg after 2 weeks; method in brief: as §2
# [9] = tested on: Rattus norvegicus; experiment: Percent change from pre-treatment Non HDL-Cholesterol level at 100 mg/Kg after 2 weeks; method in brief: as §2
# [10] = tested on: Rattus norvegicus; experiment: Percent change from pre-treatment triglycerides level at 100 mg/Kg after 1 week; method in brief: as §2
# [11] = tested on: Rattus norvegicus; experiment: Percent change from pre-treatment Non HDL-Cholesterol level at 100 mg/Kg after 1 week; method in brief: as §2
# [12] = tested on: Rattus norvegicus; experiment: Percent change from pre-treatment HDL-Cholesterol level at 100 mg/Kg after 2 weeks; method in brief: as §2
# [13] = tested on: Rattus norvegicus; experiment: Percent change from pre-treatment in Triglycerides level at 30 mg/kg after 1 week.; method in brief: as §2
# [14] = tested on: Rattus norvegicus; experiment: Percent change from pre-treatment in Non HDL-Cholesterol level at 30 mg/kg after 1 week.; method in brief: as §2
# [15] = tested on: Rattus norvegicus; experiment: Percent change from pre-treatment in Triglycerides level at 30 mg/kg after 2 weeks.; method in brief: as §2
# [16] = tested on: Rattus norvegicus; experiment: Percent change from pre-treatment in HDL-Cholesterol level at 30 mg/kg after 1 week.; method in brief: as §2
# [17] = tested on: Rattus norvegicus; experiment: Percent change from pre-treatment in Non HDL-Cholesterol level at 30 mg/kg after 2 weeks.; method in brief: as §2
# [18] = tested on: Rattus norvegicus; experiment: Percent change from pre-treatment in Triglycerides level at 80 mg/kg after 2 weeks; method in brief: as §2
# [19] = tested on: Rattus norvegicus; experiment: Percent change from pre-treatment in Non HDL-Cholesterol level at 80 mg/kg after 2 weeks; method in brief: as §2
# [20] = tested on: Rattus norvegicus; experiment: Percent change from pre-treatment in HDL-Cholesterol level at 80 mg/kg after 2 weeks; method in brief: as §2
# [21] = tested on: Rattus norvegicus; experiment: Percent change from pre-treatment in Non HDL-Cholesterol level at 80 mg/kg after 1 week; method in brief: as §2
# [22] = tested on: Rattus norvegicus; experiment: Percent change from pre-treatment in HDL-Cholesterol level at 80 mg/kg after 1 week; method in brief: as §2
# [23] = tested on: Rattus norvegicus; experiment: Percent change from pre-treatment in Triglycerides level at 80 mg/kg after 1 week; method in brief: as §2
# [24] = tested on: Rattus norvegicus; experiment: Percent change from pre-treatment in HDL-Cholesterol level at 30 mg/kg after 2 weeks.; method in brief: as §2
# [25] = species: Rattus norvegicus; experiment: In Vitro inhibitory concentration against lipid synthesis in primary rat hepatocyte culture. na=Not active; inhibition of [14C]acetate incorporation into total lipids is less than 50% at 300 uM.; method in brief: as §1
Compound,IC50 [1] [µM],Change [7] [%],Change [8] [%],Change [9] [%],Change [10] [%],Change [11] [%],Change [12] [%],further results
CC(C)(CO)CCCC1CCC(CCCC(C)(C)CO)O1 (centres undefined),9,–,–,–,–,–,–,Change [2]: -49%; Change [3]: 11%; Change [4]: 140%; Change [5]: 31%; Change [6]: -13%
CC(C)(CCCCOCCCCC(C)(C)CCC(=O)O)CCC(=O)O,22,13,-73,-30,-80,-50,39,–
CC(C)(CO)CCCCCOCCCCC(C)(C)CO,11,–,–,–,–,–,–,Change [13]: -66%; Change [14]: -26%; Change [15]: -77%; Change [16]: 71%; Change [17]: 17%
CC(C)(CO)Cc1cccc(Oc2cccc(CC(C)(C)CO)c2)c1,98,17,-54,-50,-32,-50,25,–
CC(C)(CO)CCCCCCCCCC(C)(C)CO,4,189,-82,-75,-83,-67,137,–
CC(C)(CO)CCCCCCCCCCCC(C)(C)CO,4,-5,-35,48,-70,-20,-1,–
CC(C)(CCCCCCCCCCCC(C)(C)C(=O)O)C(=O)O,7,-14,-87,-60,-89,-66,-6,–
CC(C)(CCOCCCOCCC(C)(C)C(=O)O)C(=O)O,–,–,–,–,–,–,–,Change [18]: 46%; Change [19]: 15%; Change [20]: -5%; Change [21]: -10%; Change [22]: -18%; Change [23]: 5%
CC(C)(CO)CCCCOCCCC(C)(C)CO,17,–,–,–,–,–,–,Change [13]: 21%; Change [14]: 44%; Change [15]: 32%; Change [16]: 24%; Change [24]: 40%; Change [17]: 74%
CC(C)(CO)CCCCOCCCCC(C)(CO)c1ccccc1 (centres undefined),5,26,-45,-13,-61,-55,52,–
CC(C)(CO)CCCCOCCCCC(C)(C)COC1CCCCO1 (centres undefined),11,130,-63,-14,-69,-28,152,–
CC(CO)(CCCCOCCCC(C)(CO)c1ccccc1)c1ccccc1 (centres undefined),–,–,–,–,–,–,–,Change [13]: -1%; Change [14]: 16%; IC50 [25]: Not Active; Change [15]: 21%; Change [16]: -2%; Change [24]: -20%; Change [17]: 45%
CC(C)(CO)CCCOCCOCCCC(C)(C)CO,–,3,6,45,-9,33,10,IC50 [25]: Not Active
CC(CO)(CCCOCCCC(C)(CO)c1ccccc1)c1ccccc1 (centres undefined),130,7,-18,-26,-27,-32,5,–
CC(C)(Cc1cccc(Oc2cccc(CC(C)(C)C(=O)O)c2)c1)C(=O)O,53,20,-27,-21,-46,-59,16,–
CC(C)(CCCCOCCCCC(C)(C)COC1CCCCO1)COC1CCCCO1 (centres undefined),20,43,22,92,-1,46,79,–
CC(C)(CO)CCCC1CCCC(CCCC(C)(C)CO)O1 (centres undefined),39,75,-46,-31,-74,-70,–,–
CC(C)(CCCOCCOCCCC(C)(C)C(=O)O)C(=O)O,72,-6,-13,-13,-24,-38,-4,–
CC(C)(CO)CCCOCCCC(C)(C)CO,–,–,–,–,–,–,–,Change [13]: 21%; Change [14]: 7%; IC50 [25]: Not Active; Change [15]: 77%; Change [16]: -13%; Change [24]: -8%; Change [17]: 58%

# From ChEMBL document CHEMBL1137218, “Long hydrocarbon chain ether diols and ether diacids that favorably alter lipid disorders in vivo” (J Med Chem, 2004)
